Activity calls are given as the source filed them. No cut-off for these calls is given here.

For one series, the system named is Brain. In words: Drug uptake in Mdr1(a/b) knock out and P-gp competent FVB mouse brain at 1 mg/kg, iv at 5 mins. Further details: dose 1 mg/kg, route intravenous. To be noted: in vivo. The series is classed as ADME, organism-based. In outline: (§1)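 FVB mice, both Mdr1a/b (-/-) and P-gp-competent wild-type, were given a single 1 mg/kg IV dose. Brain and plasma concentrations were measured 5 min after dosing. Brain uptake was expressed as the brain-to-plasma concentration ratio (Kp). In vivo P-gp efflux was assessed by comparing the knockout and wild-type strains.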

Series [1] addresses T1, Serine/threonine-protein kinase 3 (Homo sapiens) (UniProt Q13188).
T1 sequence (whole entry): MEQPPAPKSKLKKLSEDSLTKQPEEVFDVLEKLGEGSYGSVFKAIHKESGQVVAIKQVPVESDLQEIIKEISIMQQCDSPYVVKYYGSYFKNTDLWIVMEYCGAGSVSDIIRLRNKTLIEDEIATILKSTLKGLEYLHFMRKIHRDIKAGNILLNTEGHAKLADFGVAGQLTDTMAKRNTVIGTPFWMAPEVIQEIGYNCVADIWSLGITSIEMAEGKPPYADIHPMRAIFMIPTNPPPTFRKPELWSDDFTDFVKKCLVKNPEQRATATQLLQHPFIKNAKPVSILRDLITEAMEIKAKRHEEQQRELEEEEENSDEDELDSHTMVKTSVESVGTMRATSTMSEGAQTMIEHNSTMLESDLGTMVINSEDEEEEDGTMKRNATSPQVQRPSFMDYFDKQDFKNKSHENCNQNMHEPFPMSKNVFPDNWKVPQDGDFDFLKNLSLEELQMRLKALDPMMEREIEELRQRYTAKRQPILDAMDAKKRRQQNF
In words: Inhibition of STK3 (unknown origin) at 10 uM relative to control.

The target in series [2] is Receptor tyrosine-protein kinase erbB-4 (Homo sapiens) (UniProt Q15303). In words: Inhibition of ERBB4 (unknown origin) at 10 uM relative to control.
Series [3] concerns the target Serine/threonine-protein kinase PAK 4 (Homo sapiens) (UniProt O96013). In words: Inhibition of PAK4 (unknown origin) at 10 uM relative to control.
Series [4] addresses Rho-associated protein kinase 2 (Homo sapiens) (UniProt O75116). The series can be described thus: Inhibition of ROCK2 (unknown origin) at 10 uM relative to control.
Series [5] deals with Tyrosine-protein kinase ABL1 (Homo sapiens) (UniProt P00519). The series can be described thus: Inhibition of ABL1 (unknown origin) at 10 uM relative to control.
The target of series [6] is RAF proto-oncogene serine/threonine-protein kinase (Homo sapiens) (UniProt P04049). In words: Inhibition of RAF1 (unknown origin) at 10 uM relative to control.
A short description of series [7]: Ratio of drug level in brain to plasma in Mdr1(a/b) knock out and P-gp competent FVB mouse at 1 mg/kg, iv at 5 mins. Further details: dose 1 mg/kg, route intravenous. To be noted: read-out: BPR. The series is classed as ADME, organism-based. In outline: as §1
In series [8] the target is Insulin receptor (Homo sapiens) (UniProt P06213). The series can be described thus: Inhibition of INSR (unknown origin) at 10 uM relative to control.
Series [9] has as its target ATP-dependent translocase ABCB1 (Homo sapiens, UniProt P08183). The series can be described thus: Inhibition of MDR1 (unknown origin) transfected in MDCK cells. Format: cell-based.
The target of series [10] is T2, Leucine-rich repeat serine/threonine-protein kinase 2 (Homo sapiens, UniProt Q5S007, G2019S). In words: Inhibition of GST-tagged LRRK2 G2019S mutant (970 to 2527 amino acid residues) (unknown origin) assessed as inhibition of biotinylated-LRRKtide phosphorylation by HTRF assay in presence of ATP. On the technique in general: TR-FRET usually uses a lanthanide donor and a delayed reading to cut background.

In the next series the test system is Mus musculus. In words: Inhibition of P-gp in Mdr1(a/b) knock out and P-gp competent FVB mouse at 1 mg/kg, iv. More on the design: dose 1 mg/kg. The series is classed as functional, organism-based. In outline:
as §1

For series [11], the target named is Serine/threonine-protein kinase MARK2 (Homo sapiens) (UniProt Q7KZI7). In words: Inhibition of MARK2 (unknown origin) at 10 uM relative to control.
Series [12] concerns the target Platelet-derived growth factor receptor alpha (Homo sapiens, UniProt P16234). In words: Inhibition of PDGFRalpha (unknown origin) by TR-FRET assay in presence of ATP.
The target in series [13] is Macrophage colony-stimulating factor 1 receptor (Homo sapiens, UniProt P07333). In words: Inhibition of CSF1R (unknown origin) by TR-FRET assay in presence of ATP.
Series [14] deals with Leucine-rich repeat serine/threonine-protein kinase 2 (Homo sapiens, UniProt Q5S007). In words: Inhibition of wild type GST-tagged LRRK2 (970 to 2527 amino acid residues) (unknown origin) assessed as inhibition of biotinylated-LRRKtide phosphorylation by HTRF assay in presence of ATP.
For series [15], the target named is T2, Leucine-rich repeat serine/threonine-protein kinase 2. In words: Inhibition of LRRK2 G2019S mutant (unknown origin) transfected in HEK293 cells assessed as inhibition of S935 phosphorylation. Format: cell-based.

Tyrosine-protein kinase ABL1 (Homo sapiens), sequence (P00519 whole entry): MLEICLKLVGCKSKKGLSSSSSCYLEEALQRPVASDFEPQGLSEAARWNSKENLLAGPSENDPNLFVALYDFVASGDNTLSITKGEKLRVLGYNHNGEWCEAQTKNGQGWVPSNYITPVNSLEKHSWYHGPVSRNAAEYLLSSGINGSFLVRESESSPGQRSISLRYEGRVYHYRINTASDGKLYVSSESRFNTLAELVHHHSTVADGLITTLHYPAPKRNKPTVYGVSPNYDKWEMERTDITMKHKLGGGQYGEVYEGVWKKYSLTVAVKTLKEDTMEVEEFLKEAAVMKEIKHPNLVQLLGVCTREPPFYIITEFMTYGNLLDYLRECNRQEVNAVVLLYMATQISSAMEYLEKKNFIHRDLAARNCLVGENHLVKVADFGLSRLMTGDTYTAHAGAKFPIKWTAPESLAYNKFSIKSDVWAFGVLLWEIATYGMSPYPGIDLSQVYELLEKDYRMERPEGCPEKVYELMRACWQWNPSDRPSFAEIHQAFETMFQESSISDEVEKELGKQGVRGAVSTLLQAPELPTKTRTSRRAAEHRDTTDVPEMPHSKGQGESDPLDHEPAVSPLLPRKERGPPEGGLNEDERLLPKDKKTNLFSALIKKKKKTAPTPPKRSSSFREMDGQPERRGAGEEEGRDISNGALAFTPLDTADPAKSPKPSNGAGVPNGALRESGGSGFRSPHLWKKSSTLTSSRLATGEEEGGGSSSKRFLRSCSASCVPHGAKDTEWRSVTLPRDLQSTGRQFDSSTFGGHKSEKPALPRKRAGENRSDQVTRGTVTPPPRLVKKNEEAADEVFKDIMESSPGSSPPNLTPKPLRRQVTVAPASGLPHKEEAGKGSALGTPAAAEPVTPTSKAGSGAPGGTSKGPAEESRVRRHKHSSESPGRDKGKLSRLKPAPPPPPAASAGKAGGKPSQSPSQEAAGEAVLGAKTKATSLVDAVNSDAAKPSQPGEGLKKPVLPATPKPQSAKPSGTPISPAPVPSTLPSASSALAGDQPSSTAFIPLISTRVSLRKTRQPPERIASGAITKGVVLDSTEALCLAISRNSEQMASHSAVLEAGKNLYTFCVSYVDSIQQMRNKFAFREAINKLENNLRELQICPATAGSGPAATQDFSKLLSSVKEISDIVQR
T2 sequence (Q5S007 whole entry G2019S, the tested form may be a part): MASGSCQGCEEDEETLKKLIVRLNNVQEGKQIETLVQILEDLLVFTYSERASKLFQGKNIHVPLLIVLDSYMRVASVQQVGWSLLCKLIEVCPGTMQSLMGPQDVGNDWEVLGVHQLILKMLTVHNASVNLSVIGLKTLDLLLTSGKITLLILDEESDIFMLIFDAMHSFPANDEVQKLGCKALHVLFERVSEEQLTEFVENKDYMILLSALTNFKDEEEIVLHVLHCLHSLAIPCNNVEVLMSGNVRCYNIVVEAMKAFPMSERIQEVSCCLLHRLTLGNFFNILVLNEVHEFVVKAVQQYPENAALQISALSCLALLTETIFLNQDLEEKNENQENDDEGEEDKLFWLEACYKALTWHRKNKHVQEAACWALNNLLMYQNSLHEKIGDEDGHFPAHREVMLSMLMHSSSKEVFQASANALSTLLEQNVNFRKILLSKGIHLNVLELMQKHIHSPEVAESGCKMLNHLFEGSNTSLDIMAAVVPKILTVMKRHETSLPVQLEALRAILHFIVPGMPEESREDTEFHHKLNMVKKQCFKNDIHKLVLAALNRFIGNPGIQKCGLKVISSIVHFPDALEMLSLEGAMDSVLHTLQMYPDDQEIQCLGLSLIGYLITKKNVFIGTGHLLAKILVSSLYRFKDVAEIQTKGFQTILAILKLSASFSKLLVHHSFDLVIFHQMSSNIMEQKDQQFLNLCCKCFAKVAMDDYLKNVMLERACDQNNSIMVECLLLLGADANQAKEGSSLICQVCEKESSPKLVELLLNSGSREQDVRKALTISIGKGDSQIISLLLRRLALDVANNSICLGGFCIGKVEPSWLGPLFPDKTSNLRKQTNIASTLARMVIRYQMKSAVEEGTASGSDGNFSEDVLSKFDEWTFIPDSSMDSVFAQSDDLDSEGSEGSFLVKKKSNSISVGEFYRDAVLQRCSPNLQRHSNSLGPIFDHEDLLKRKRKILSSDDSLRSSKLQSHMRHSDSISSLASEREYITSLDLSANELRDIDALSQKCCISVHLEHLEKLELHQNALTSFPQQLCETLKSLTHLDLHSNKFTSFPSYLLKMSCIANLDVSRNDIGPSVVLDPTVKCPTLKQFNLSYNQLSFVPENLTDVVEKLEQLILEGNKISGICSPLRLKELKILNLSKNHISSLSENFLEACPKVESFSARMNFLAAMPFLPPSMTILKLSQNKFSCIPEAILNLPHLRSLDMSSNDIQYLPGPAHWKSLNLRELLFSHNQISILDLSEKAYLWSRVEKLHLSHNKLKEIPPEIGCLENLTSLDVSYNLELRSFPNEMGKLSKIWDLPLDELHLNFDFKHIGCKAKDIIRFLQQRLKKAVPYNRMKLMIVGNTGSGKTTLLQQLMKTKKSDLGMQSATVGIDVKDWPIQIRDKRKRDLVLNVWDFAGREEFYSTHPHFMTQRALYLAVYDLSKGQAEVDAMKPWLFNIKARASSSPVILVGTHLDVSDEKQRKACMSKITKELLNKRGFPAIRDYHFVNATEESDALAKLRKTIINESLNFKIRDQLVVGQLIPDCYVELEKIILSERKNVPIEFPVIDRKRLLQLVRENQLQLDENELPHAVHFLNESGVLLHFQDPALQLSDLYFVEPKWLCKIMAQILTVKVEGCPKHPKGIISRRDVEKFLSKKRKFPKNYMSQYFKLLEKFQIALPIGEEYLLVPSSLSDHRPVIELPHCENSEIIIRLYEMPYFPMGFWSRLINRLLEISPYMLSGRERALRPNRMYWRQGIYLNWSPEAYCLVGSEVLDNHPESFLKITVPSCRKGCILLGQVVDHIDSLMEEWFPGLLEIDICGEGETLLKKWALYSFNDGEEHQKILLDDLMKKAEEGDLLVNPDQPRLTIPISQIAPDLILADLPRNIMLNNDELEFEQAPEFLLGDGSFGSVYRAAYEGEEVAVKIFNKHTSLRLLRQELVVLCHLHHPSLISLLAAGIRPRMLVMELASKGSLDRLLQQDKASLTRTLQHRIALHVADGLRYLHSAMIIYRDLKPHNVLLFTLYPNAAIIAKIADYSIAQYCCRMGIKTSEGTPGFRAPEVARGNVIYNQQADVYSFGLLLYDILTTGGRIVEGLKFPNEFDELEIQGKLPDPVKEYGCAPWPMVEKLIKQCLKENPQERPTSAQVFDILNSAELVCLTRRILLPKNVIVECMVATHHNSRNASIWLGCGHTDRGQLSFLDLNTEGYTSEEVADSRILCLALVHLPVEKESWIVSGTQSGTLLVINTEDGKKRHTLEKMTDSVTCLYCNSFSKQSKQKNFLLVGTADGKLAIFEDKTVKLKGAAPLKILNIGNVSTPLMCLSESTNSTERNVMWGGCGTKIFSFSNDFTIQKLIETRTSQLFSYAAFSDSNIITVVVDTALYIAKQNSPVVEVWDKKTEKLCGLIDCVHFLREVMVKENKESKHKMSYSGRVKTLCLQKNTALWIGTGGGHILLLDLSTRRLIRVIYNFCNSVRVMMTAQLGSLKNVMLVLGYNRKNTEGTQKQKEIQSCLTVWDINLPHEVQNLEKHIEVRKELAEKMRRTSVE
Macrophage colony-stimulating factor 1 receptor, sequence (P07333 whole entry, the tested form may be a part): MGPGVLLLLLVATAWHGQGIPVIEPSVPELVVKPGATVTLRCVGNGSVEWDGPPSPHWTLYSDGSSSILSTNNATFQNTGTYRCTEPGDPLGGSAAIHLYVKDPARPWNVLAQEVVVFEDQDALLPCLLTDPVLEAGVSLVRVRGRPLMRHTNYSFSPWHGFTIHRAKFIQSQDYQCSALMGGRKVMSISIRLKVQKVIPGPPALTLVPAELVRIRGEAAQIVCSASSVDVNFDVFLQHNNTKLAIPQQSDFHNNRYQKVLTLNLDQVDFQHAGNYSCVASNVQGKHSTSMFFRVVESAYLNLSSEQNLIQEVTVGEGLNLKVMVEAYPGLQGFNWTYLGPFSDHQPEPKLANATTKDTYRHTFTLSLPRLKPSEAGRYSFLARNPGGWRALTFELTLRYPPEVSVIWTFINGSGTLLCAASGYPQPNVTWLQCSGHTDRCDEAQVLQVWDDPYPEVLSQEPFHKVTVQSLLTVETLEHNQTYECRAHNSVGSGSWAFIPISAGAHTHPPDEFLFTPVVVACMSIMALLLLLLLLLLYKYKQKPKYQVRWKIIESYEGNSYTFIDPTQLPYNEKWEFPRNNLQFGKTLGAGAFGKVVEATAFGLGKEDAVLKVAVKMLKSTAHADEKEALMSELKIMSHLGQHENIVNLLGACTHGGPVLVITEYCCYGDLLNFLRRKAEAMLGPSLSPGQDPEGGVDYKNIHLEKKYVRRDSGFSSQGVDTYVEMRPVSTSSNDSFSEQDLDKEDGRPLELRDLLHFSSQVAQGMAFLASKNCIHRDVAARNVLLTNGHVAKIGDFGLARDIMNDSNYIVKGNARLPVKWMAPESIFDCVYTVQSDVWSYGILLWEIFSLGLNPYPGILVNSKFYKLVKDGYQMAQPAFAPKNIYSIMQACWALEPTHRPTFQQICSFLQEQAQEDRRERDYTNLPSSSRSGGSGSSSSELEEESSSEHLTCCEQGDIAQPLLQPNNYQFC
Leucine-rich repeat serine/threonine-protein kinase 2 (Homo sapiens, UniProt Q5S007), sequence (Q5S007 whole entry, the tested form may be a part): as the sequence (Q5S007 whole entry G2019S, the tested form may be a part) above, with S2019G counted along it

The inhibition is the change of the read-out against control, counted positive when it falls. What is called IC50 is the concentration needed to halve the response being measured. On to `CS(=O)(=O)c1ccc(-c2ccc3c(NC4CCC4)c(C(N)=O)nnc3c2)cc1`, for which, in the series on Brain, the Drug uptake entry is given as “Active”. In addition, the inhibition in series [1] is 66%; in series [2] it was 4%; in series [3] it was 43%; in series [4] it was 53%; in [5] it was 46%; in series [6] it was 38%. Further, the inhibition in series [8] worked out at 7%; in [11], 53%. Also, the Kp at 5 min in series [7] came to 0.76. Further, the “inhibition (INH)” value in series [9] is “Active”. The IC50 was 19 nM in series [10], 127 nM in series [12] and below 40 nM in [13]. For the same compound, in the series on Mus musculus, the inhibition result was “Active”.

For orientation: EC50 means the concentration that produces a half-maximal response. As for `CC(C)Nc1c(C(N)=O)nnc2ccc(-c3cn[nH]c3)cc12`, the inhibition turned out to be 100% in series [1]; 38% in series [2]; 81% in series [3]; 99% in [4]; 97% in series [5]; 88% in series [6]. Also, the inhibition in series [8] came out at 39%; in [11], 87%. In addition, the IC50 is 5 nM in series [10] and 1 nM in series [14]. In addition, the EC50 in [15] is 109 nM.

For the compound `C[C@@H](Nc1c(C(N)=O)nnc2cc(-c3ccc(S(C)(=O)=O)cc3)ccc12)C1CC1`, the inhibition came out at 91% in series [1]; 12% in [2]; 33% in series [3]; 70% in [4]; 68% in series [5]; 21% in series [6]. Besides, the inhibition in series [8] is 0%; in [11], 80%. Moreover, the IC50 in series [10] came out at 7 nM; in [12], 22 nM; in [14], 1 nM; in series [13], 17 nM. The EC50 in [15] came out at 70 nM.

Take `CC(C)Nc1c(C(N)=O)cnc2cc(-c3ccc(S(C)(=O)=O)cc3)ccc12`: the inhibition in series [1] was found to be 100%; in series [2] it was 11%; in series [3], 64%; in series [4], 86%; in series [5], 50%; in [6], 17%. Besides, the inhibition in series [8] stood at 4%; in series [11] it was 94%. In series [14], the IC50 is 35 nM.

Regarding `CC(C)Nc1c(C(N)=O)nnc2cc(N3CCOCC3)ccc12`, in the series with Brain, the Drug uptake result is given as “Active”. Besides, the inhibition in series [1] was determined as 42%; in [2], 15%; in series [3], 59%; in [4] it was 78%; in series [5] it was 56%; in series [6] it was 27%. Moreover, the inhibition in series [8] was -1%; in [11], 81%. In [7], the Kp at 5 min amounted to 11.4. In addition, in series [9], the “inhibition (INH)” value is on record as “Active”. Moreover, the IC50 in series [10] came out at 12 nM; in series [12] it was 22 nM; in series [14], 9 nM; in [13], 54 nM. The inhibition entry in the series on Mus musculus is “Active”.

Consider `CC(C)Nc1c(C(N)=O)nnc2ccc(-c3ccncc3)cc12`, for which the inhibition in series [1] is 99%; in series [2], 21%; in series [3], 58%; in [4], 88%; in series [5], 97%; in [6] it was 93%. Moreover, the inhibition is 13% in series [8] and 88% in series [11]. Besides, the IC50 in series [10] was found to be 66 nM.

For `CC(C)Nc1c(C(N)=O)nnc2cc(-c3ccncc3)ccc12`, the inhibition in [2] turned out to be 22%; in series [3] it was 82%; in series [4] it was 97%; in series [5], 91%; in series [6] it was 61%; in series [8] it was 33%. Besides, the inhibition in [11] turned out to be 95%.
